In ChEMBL document CHEMBL3244080, “Structure-activity correlations for a series of antiallergy agents. Oxanilic, quinaldic, and benzopyran-2-carboxylic acids” (1978):

Tested on: Rattus norvegicus
Experiment: Antiallergic activity in iv dosed Sprague-Dawley rat assessed as inhibition of egg albumin-induced passive cutaneous anaphylaxis
Type: functional
Details: for ED50: Rattus norvegicus, Sprague-Dawley, iv
Summary of the method: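 Rat passive cutaneous anaphylaxis; drug given iv as its tris(hydroxymethyl)aminomethane (THAM) salt solution at the moment of antigen challenge. Percent inhibition of the PCA reaction measured at three or more trial doses; ED50 = dose giving 50% inhibition of the anaphylactic reaction.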

SMILES | Activity_index | ED50 [µmol/kg]
Nc1ccc2nc(C(=O)O)cc(O)c2c1 | 9.9 | 48.3
COc1ccc2nc(C(=O)O)cc(O)c2c1 | 9.4 | 82.2
O=C(O)C(=O)Nc1ccccc1 | 8.3 | 245
N#Cc1ccc(NC(=O)C(=O)O)cc1 | 10.1 | 40.5
N#Cc1ccccc1NC(=O)C(=O)O | 11.5 | 10.1
N#Cc1cccc(NC(=O)C(=O)O)c1 | 12.6 | 3.38
N#Cc1cc(NC(=O)C(=O)O)ccc1Cl | 13.1 | 2.06
N#Cc1ccc(Cl)c(NC(=O)C(=O)O)c1 | 13.3 | 1.74
N#Cc1cc(C#N)cc(NC(=O)C(=O)O)c1 | 14 | 0.84
Nc1ccc2oc(C(=O)O)cc(=O)c2c1 | 10 | 43.5
O=C(O)c1cc(=O)c2cc([N+](=O)[O-])ccc2o1 | 11.9 | 6.48
O=C(O)c1cc(=O)c2c(OCC(O)COc3cccc4oc(C(=O)O)cc(=O)c34)cccc2o1 [CROMOLYN SODIUM] | – | 6.1
O=C(O)c1cc(=O)c2ccccc2[nH]1 [TRANSTORINE] | 10.1 | 42.4
O=C(O)c1cc(O)c2cccc(O)c2n1 [XANTHURENATE] | 9.1 | 114
